ChEMBL document CHEMBL1773037, “Evaluation of superior BACE1 cleavage sequences containing unnatural amino acids” (Bioorg Med Chem, 2011)
The source made the active and inactive calls. The rule behind the calls is not given here. Starred links: 1 amine or outer side, 2 acyl side, 3 side chain; linkers in the order of their positions; H or OH if unused. Non-standard residues stand in square brackets, D forms with d. Residues, ends and D or L forms follow the SMILES beside them. X1 = O=C(O)[C@@H]1Cc2ccccc2CN1[C@H](N[*:1])C(=O)[*:2]; 2Thi = N[C@@H](Cc1cccs1)C(=O)O; Cha = N[C@@H](CC1CCCCC1)C(=O)O; Cit = NC(=O)NCCC[C@H](N)C(=O)O; Tle = CC(C)(C)[C@H](N)C(=O)O; Nva = CCC[C@H](N)C(=O)O

Legend:
[1] = target: Beta-secretase 1 (Homo sapiens) (UniProt P56817); assay: Activity of recombinant BACE assessed as substrate cleavage at 300 uM after 3 hrs by HPLC analysis
Chain of Beta-secretase 1 (Homo sapiens) (P56817 whole entry): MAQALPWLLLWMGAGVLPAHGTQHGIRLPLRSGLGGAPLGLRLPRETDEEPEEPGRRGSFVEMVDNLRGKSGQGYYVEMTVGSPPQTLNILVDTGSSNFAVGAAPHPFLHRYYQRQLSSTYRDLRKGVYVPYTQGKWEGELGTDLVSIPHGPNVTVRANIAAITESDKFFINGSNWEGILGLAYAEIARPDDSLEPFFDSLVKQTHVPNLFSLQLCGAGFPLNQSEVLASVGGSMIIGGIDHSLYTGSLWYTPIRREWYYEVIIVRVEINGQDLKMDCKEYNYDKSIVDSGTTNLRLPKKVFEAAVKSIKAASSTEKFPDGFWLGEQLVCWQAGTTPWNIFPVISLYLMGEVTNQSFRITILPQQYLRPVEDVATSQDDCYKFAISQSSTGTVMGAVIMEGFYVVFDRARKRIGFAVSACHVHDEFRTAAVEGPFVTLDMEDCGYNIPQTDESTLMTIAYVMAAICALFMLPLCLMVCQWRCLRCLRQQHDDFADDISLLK
Outline: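 Individually synthesized, purified substrates at 300 µM in 40 mM AcONa buffer, pH 4.5, 37 °C. rBACE1 used at 60 nM (P1, P4 substrates), 30 nM (P2, P3 substrates) or 10 nM (P1' substrates and the dodecapeptide). Aliquots taken at 0, 1 and 3 h, quenched with 7 M GuHCl, and the decrease in each substrate peak monitored by HPLC.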

[2] = target: Beta-secretase 1 (Homo sapiens) (UniProt P56817); assay: Activity of recombinant BACE assessed as retention time of substrate by HPLC method

| Activity [1] | retention time [2] [h] | Compound |
| --- | --- | --- |
| Active | 0.49 | CC[C@H](C)[C@H](N)C(=O)N[C@@H](CO)C(=O)N[C@@H](CCC(=O)O)C(=O)N[C@H](C(=O)N[C@@H](CC(=O)O)C(=O)N[C@@H](CC(C)C)C(=O)N[C@@H](CC(=O)O)C(=O)N[C@@H](C)C(=O)N[C@@H](CCC(=O)O)C(=O)N[C@@H](Cc1ccccc1)C(=O)N[C@@H](CCCNC(=N)N)C(=O)N[C@@H](Cc1cnc[nH]1)C(N)=O)C(C)C (H-ISEVDLDAEFRH-NH2) |
| 50% | 0.502 | CC[C@H](C)[C@H](N)C(=O)N[C@@H](CO)C(=O)N[C@@H](CCC(=O)O)C(=O)N[C@H](C(=O)N[C@@H](CC(N)=O)C(=O)N[C@@H](Cc1ccccc1)C(=O)N[C@@H](CC(=O)O)C(=O)N[C@@H](C)C(=O)N[C@@H](CCC(=O)O)C(=O)N[C@@H](Cc1ccccc1)C(=O)N[C@@H](CCCNC(=N)N)C(=O)N[C@@H](Cc1cnc[nH]1)C(N)=O)C(C)C (H-ISEVNFDAEFRH-NH2) |
| Active | – | CC[C@H](C)[C@H](N)C(=O)N[C@@H](CO)C(=O)N[C@@H](CCC(=O)O)C(=O)N[C@H](C(=O)N[C@@H](CC(N)=O)C(=O)N[C@@H](CC(=O)O)C(=O)N[C@@H](CC(=O)O)C(=O)N[C@@H](C)C(=O)N[C@@H](CCC(=O)O)C(=O)N[C@@H](Cc1ccccc1)C(=O)N[C@@H](CCCNC(=N)N)C(=O)N[C@@H](Cc1cnc[nH]1)C(N)=O)C(C)C (H-ISEVNDDAEFRH-NH2) |
| Active | 0.521 | CCC[C@H](NC(=O)[C@@H](NC(=O)[C@H](CCC(=O)O)NC(=O)[C@H](CO)NC(=O)[C@@H](N)[C@@H](C)CC)C(C)C)C(=O)N[C@@H](CC(C)C)C(=O)N[C@@H](CC(=O)O)C(=O)N[C@@H](C)C(=O)N[C@@H](CCC(=O)O)C(=O)N[C@@H](Cc1ccccc1)C(=O)N[C@@H](CCCNC(=N)N)C(=O)N[C@@H](Cc1cnc[nH]1)C(N)=O (H-ISEV[Nva]LDAEFRH-NH2) |
| Active | 0.496 | CCC[C@H](NC(=O)[C@H](CCC(=O)O)NC(=O)[C@H](CO)NC(=O)[C@@H](N)[C@@H](C)CC)C(=O)N[C@@H](CC(N)=O)C(=O)N[C@@H](CC(C)C)C(=O)N[C@@H](CC(=O)O)C(=O)N[C@@H](C)C(=O)N[C@@H](CCC(=O)O)C(=O)N[C@@H](Cc1ccccc1)C(=O)N[C@@H](CCCNC(=N)N)C(=O)N[C@@H](Cc1cnc[nH]1)C(N)=O (H-ISE[Nva]NLDAEFRH-NH2) |
| Active | 0.551 | CC[C@H](C)[C@H](N)C(=O)N[C@@H](CO)C(=O)N[C@@H](CCC(=O)O)C(=O)N[C@H](C(=O)N[C@@H](Cc1cccs1)C(=O)N[C@@H](CC(C)C)C(=O)N[C@@H](CC(=O)O)C(=O)N[C@@H](C)C(=O)N[C@@H](CCC(=O)O)C(=O)N[C@@H](Cc1ccccc1)C(=O)N[C@@H](CCCNC(=N)N)C(=O)N[C@@H](Cc1cnc[nH]1)C(N)=O)C(C)C (H-ISEV[2Thi]LDAEFRH-NH2) |
| Active | 0.622 | CCC[C@H](NC(=O)[C@H](CC(C)C)NC(=O)[C@H](CC(N)=O)NC(=O)[C@@H](NC(=O)[C@H](CCC(=O)O)NC(=O)[C@H](CO)NC(=O)[C@@H](N)[C@@H](C)CC)C(C)C)C(=O)N[C@@H](C)C(=O)N[C@@H](CCC(=O)O)C(=O)N[C@@H](Cc1ccccc1)C(=O)N[C@@H](CCCNC(=N)N)C(=O)N[C@@H](Cc1cnc[nH]1)C(N)=O (H-ISEVNL[Nva]AEFRH-NH2) |
| – | 0.616 | CC[C@H](C)[C@H](N)C(=O)N[C@@H](CO)C(=O)N[C@@H](CCC(=O)O)C(=O)N[C@H](C(=O)N[C@@H](CC1CCCCC1)C(=O)N[C@@H](CC(C)C)C(=O)N[C@@H](CC(=O)O)C(=O)N[C@@H](C)C(=O)N[C@@H](CCC(=O)O)C(=O)N[C@@H](Cc1ccccc1)C(=O)N[C@@H](CCCNC(=N)N)C(=O)N[C@@H](Cc1cnc[nH]1)C(N)=O)C(C)C (H-ISEV[Cha]LDAEFRH-NH2) |
| – | 0.269 | CCC[C@H](N)C(=O)N[C@@H](C)C(=O)N[C@@H](CCC(=O)O)C(=O)N[C@@H](Cc1ccccc1)C(=O)N[C@@H](CCCNC(=N)N)C(=O)N[C@@H](Cc1cnc[nH]1)C(N)=O (H-[Nva]AEFRH-NH2) |
| – | 0.591 | CC[C@H](C)[C@H](N)C(=O)N[C@@H](CO)C(=O)N[C@@H](Cc1cccs1)C(=O)N[C@H](C(=O)N[C@@H](CC(N)=O)C(=O)N[C@@H](CC(C)C)C(=O)N[C@@H](CC(=O)O)C(=O)N[C@@H](C)C(=O)N[C@@H](CCC(=O)O)C(=O)N[C@@H](Cc1ccccc1)C(=O)N[C@@H](CCCNC(=N)N)C(=O)N[C@@H](Cc1cnc[nH]1)C(N)=O)C(C)C (H-IS[2Thi]VNLDAEFRH-NH2) |
| – | 0.517 | CC[C@H](C)[C@H](N)C(=O)N[C@@H](CO)C(=O)N[C@@H](CCC(=O)O)C(=O)N[C@H](C(=O)N[C@@H](CC(N)=O)C(=O)N[C@@H](CC(C)C)C(=O)N[C@@H](CC(=O)O)C(=O)N[C@@H](C)C(=O)N[C@@H](CCC(=O)O)C(=O)N[C@@H](Cc1ccccc1)C(=O)N[C@@H](CCCNC(=N)N)C(=O)N[C@@H](Cc1cnc[nH]1)C(N)=O)C(C)(C)C (H-ISE[Tle]NLDAEFRH-NH2) |
| Active | 0.517 | CC[C@H](C)[C@H](N)C(=O)N[C@@H](CO)C(=O)N[C@@H](CCC(=O)O)C(=O)N[C@H](C(=O)N[C@@H](CC(N)=O)C(=O)N[C@@H](CC(C)C)C(=O)N[C@@H](CC(=O)O)C(=O)N[C@@H](C)C(=O)N[C@@H](CCC(=O)O)C(=O)N[C@@H](Cc1ccccc1)C(=O)N[C@@H](CCCNC(=N)N)C(=O)N[C@@H](Cc1cnc[nH]1)C(N)=O)[C@@H](C)CC (H-ISEINLDAEFRH-NH2) |
| Active | 0.474 | CC[C@H](C)[C@H](N)C(=O)N[C@@H](CO)C(=O)N[C@@H](CCCNC(N)=O)C(=O)N[C@H](C(=O)N[C@@H](CC(N)=O)C(=O)N[C@@H](CC(C)C)C(=O)N[C@@H](CC(=O)O)C(=O)N[C@@H](C)C(=O)N[C@@H](CCC(=O)O)C(=O)N[C@@H](Cc1ccccc1)C(=O)N[C@@H](CCCNC(=N)N)C(=O)N[C@@H](Cc1cnc[nH]1)C(N)=O)C(C)C (H-IS[Cit]VNLDAEFRH-NH2) |
| – | 0.469 | CC[C@H](C)[C@H](N)C(=O)N[C@@H](CO)C(=O)N[C@@H](CCC(N)=O)C(=O)N[C@H](C(=O)N[C@@H](CC(N)=O)C(=O)N[C@@H](CC(C)C)C(=O)N[C@@H](CC(=O)O)C(=O)N[C@@H](C)C(=O)N[C@@H](CCC(=O)O)C(=O)N[C@@H](Cc1ccccc1)C(=O)N[C@@H](CCCNC(=N)N)C(=O)N[C@@H](Cc1cnc[nH]1)C(N)=O)C(C)C (H-ISQVNLDAEFRH-NH2) |
| – | 0.727 | CC[C@H](C)[C@H](N)C(=O)N[C@@H](CO)C(=O)N[C@@H](CCC(=O)O)C(=O)N[C@H](C(=O)N[C@@H](CC(N)=O)C(=O)N[C@@H](CC(C)C)C(=O)N[C@@H](CC1CCCCC1)C(=O)N[C@@H](C)C(=O)N[C@@H](CCC(=O)O)C(=O)N[C@@H](Cc1ccccc1)C(=O)N[C@@H](CCCNC(=N)N)C(=O)N[C@@H](Cc1cnc[nH]1)C(N)=O)C(C)C (H-ISEVNL[Cha]AEFRH-NH2) |
| – | 0.438 | CC[C@H](C)[C@H](N)C(=O)N[C@@H](CO)C(=O)N[C@@H](CCC(=O)O)C(=O)N[C@@H](CCCNC(N)=O)C(=O)N[C@@H](CC(N)=O)C(=O)N[C@@H](CC(C)C)C(=O)N[C@@H](CC(=O)O)C(=O)N[C@@H](C)C(=O)N[C@@H](CCC(=O)O)C(=O)N[C@@H](Cc1ccccc1)C(=O)N[C@@H](CCCNC(=N)N)C(=O)N[C@@H](Cc1cnc[nH]1)C(N)=O (H-ISE[Cit]NLDAEFRH-NH2) |
| – | 0.588 | CC[C@H](C)[C@H](N)C(=O)N[C@@H](CO)C(=O)N[C@H](C(=O)N[C@H](C(=O)N[C@@H](CC(N)=O)C(=O)N[C@@H](CC(C)C)C(=O)N[C@@H](CC(=O)O)C(=O)N[C@@H](C)C(=O)N[C@@H](CCC(=O)O)C(=O)N[C@@H](Cc1ccccc1)C(=O)N[C@@H](CCCNC(=N)N)C(=O)N[C@@H](Cc1cnc[nH]1)C(N)=O)C(C)C)C(C)(C)C (H-IS[Tle]VNLDAEFRH-NH2) |
| – | 0.42 | CC[C@H](C)[C@H](N)C(=O)N[C@@H](CO)C(=O)N[C@@H](CCC(=O)O)C(=O)N[C@H](C(=O)N[C@@H](CC(N)=O)C(=O)N[C@@H](Cc1ccc(O)cc1)C(=O)N[C@@H](CC(=O)O)C(=O)N[C@@H](C)C(=O)N[C@@H](CCC(=O)O)C(=O)N[C@@H](Cc1ccccc1)C(=O)N[C@@H](CCCNC(=N)N)C(=O)N[C@@H](Cc1cnc[nH]1)C(N)=O)C(C)C (H-ISEVNYDAEFRH-NH2) |
| Active | 0.521 | CC[C@H](C)[C@H](N)C(=O)N[C@@H](CO)C(=O)N[C@@H](CCC(=O)O)C(=O)N[C@H](C(=O)N[C@@H](CCSC)C(=O)N[C@@H](CC(C)C)C(=O)N[C@@H](CC(=O)O)C(=O)N[C@@H](C)C(=O)N[C@@H](CCC(=O)O)C(=O)N[C@@H](Cc1ccccc1)C(=O)N[C@@H](CCCNC(=N)N)C(=O)N[C@@H](Cc1cnc[nH]1)C(N)=O)C(C)C (H-ISEVMLDAEFRH-NH2) |
| – | 0.648 | CC[C@H](C)[C@H](N)C(=O)N[C@@H](CO)C(=O)N[C@@H](CCC(=O)O)C(=O)N[C@H](C(=O)N[C@@H](CC(N)=O)C(=O)N[C@@H](CC(C)C)C(=O)N[C@H](C(=O)N[C@@H](C)C(=O)N[C@@H](CCC(=O)O)C(=O)N[C@@H](Cc1ccccc1)C(=O)N[C@@H](CCCNC(=N)N)C(=O)N[C@@H](Cc1cnc[nH]1)C(N)=O)N1Cc2ccccc2C[C@H]1C(=O)O)C(C)C (H-ISEVNL[X1]AEFRH-NH2) |
| Active | – | CC[C@H](C)[C@H](N)C(=O)N[C@@H](CO)C(=O)N[C@@H](CCC(=O)O)C(=O)N[C@H](C(=O)N[C@@H](CC(N)=O)C(=O)N[C@@H](CCSC)C(=O)N[C@@H](CC(=O)O)C(=O)N[C@@H](C)C(=O)N[C@@H](CCC(=O)O)C(=O)N[C@@H](Cc1ccccc1)C(=O)N[C@@H](CCCNC(=N)N)C(=O)N[C@@H](Cc1cnc[nH]1)C(N)=O)C(C)C (H-ISEVNMDAEFRH-NH2) |
| – | 0.533 | CC[C@H](C)[C@H](N)C(=O)N[C@@H](CO)C(=O)N[C@@H](CCC(=O)O)C(=O)N[C@@H](Cc1cccs1)C(=O)N[C@@H](CC(N)=O)C(=O)N[C@@H](CC(C)C)C(=O)N[C@@H](CC(=O)O)C(=O)N[C@@H](C)C(=O)N[C@@H](CCC(=O)O)C(=O)N[C@@H](Cc1ccccc1)C(=O)N[C@@H](CCCNC(=N)N)C(=O)N[C@@H](Cc1cnc[nH]1)C(N)=O (H-ISE[2Thi]NLDAEFRH-NH2) |
